A selection: hits, their analogues and other compounds. The true share with any hit is near 3%.
GC-B act: human GC-B receptor activators, primary screen, HEK293 GC-B cells, cGMP TR-FRET, EC30 CNP | Atrial natriuretic peptide receptor 2 (Homo sapiens), P20594 | 0% at EC30 CNP, 100% saturating CNP | activation, % at 10 µM | 0.11% of 370,000 active | AID 1920062, 2024;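 active = activation at 10 µM reaching about 35% in either raw or pattern-adjusted values, limit read from the data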
Hep lipid drop: inhibitors of hepatocyte lipid droplet formation, primary screen, imaging, high-throughput imaging, BODIPY stain. inhibition, % at 6.5 µM. AML12 mouse hepatocytes, oleate lipid droplets. AID 1656, 2009. 0.4% of 240,000 active;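 active = lipid droplet intensity inhibited by at least 50%, with more than 500 cells counted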
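Assay system: AML12 mouse liver cells | Compound: 6.5 µM single-point dosing | Schedule: Overnight exposure | Technique: Fluorescence imaging, 20x objective, two fields per well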
NPR1 activator: GC-A stimulated cGMP production enhancers – HEK293 GC-A cells, cGMP TR-FRET, EC30 ANP, primary screen | Atrial natriuretic peptide receptor 1 (Homo sapiens), P16066 | 0% at EC30 ANP, 100% saturating ANP | activation, % at 10 µM | 0.14% of 370,000 active; in the data active = activation above about 40%
Target sequence (P16066 whole entry, looked up): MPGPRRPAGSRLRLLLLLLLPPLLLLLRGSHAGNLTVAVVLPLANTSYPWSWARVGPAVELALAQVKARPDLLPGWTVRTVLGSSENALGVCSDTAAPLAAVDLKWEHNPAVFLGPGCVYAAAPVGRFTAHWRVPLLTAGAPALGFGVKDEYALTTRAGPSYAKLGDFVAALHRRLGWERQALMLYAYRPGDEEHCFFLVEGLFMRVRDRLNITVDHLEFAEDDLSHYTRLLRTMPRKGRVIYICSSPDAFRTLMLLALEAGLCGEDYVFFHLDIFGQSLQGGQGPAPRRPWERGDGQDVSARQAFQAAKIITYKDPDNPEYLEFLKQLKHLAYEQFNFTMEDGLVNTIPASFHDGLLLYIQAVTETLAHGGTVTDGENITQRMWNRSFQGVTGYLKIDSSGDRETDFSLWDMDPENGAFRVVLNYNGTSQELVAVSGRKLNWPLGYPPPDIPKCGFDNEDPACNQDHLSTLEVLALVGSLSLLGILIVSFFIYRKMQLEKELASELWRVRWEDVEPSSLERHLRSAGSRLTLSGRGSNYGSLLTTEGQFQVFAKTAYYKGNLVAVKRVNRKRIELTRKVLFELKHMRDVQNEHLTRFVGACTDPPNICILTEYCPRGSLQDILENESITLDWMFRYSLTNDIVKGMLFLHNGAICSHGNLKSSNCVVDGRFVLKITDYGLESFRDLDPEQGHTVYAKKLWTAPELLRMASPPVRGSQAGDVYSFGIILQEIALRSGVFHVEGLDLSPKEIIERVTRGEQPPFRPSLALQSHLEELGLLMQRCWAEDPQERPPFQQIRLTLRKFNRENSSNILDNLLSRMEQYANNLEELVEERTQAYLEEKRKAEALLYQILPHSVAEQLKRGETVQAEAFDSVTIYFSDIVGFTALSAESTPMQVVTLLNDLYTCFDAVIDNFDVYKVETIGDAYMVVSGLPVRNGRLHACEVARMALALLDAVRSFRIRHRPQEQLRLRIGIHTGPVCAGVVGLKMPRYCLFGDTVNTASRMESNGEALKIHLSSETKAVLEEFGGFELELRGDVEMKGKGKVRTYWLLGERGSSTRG
GASC-1 inh: inhibitors of GASC-1 histone demethylase, primary screen, biochemical, fluorescence, DELFIA europium. AID 2099, 2009. GST-JMJD2C(1-420) H3K9me3 demethylation. Lysine-specific demethylase 4C (Homo sapiens), Q9H3R0. inhibition, % at 2.35 µM. 0.069% of 330,000 active;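 active = more than half of a compound's replicate wells show inhibition beyond 50%, single wells judged on their own value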;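 note: signal counts dimethyl H3K9 product captured on neutravidin plate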
NR3A LBD binder: binders of NR3A ligand-binding domain, primary screen, biophysical, differential scanning fluorimetry, uHTS; Glutamate receptor ionotropic, NMDA 3A (GRIN3A) ligand-binding domain; NR3A LBD differential scanning fluorimetry, Tm shift; 0% = protein alone, 100% = glycine-bound protein; Tm shift relative to glycine control, % at 25 µM; 2.5% of 340,000 active;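 active = melting temperature shift of at least 10% of the positive control shift, at one fixed dose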
aDG glyco act: activators of alpha-DG glycosylation, primary screen, uHTS, Pro5-aDG cells, AlphaScreen; alpha-DG glycosylation AlphaScreen (IIH6); 0% Pro5, 100% B10-LARGE cell signal; activation, % at 10 µM; 0.22% of 360,000 active;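 active = activation of at least 8% versus controls, or a plate z-score of at least 8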;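 note: Pro5 are CHO cells carrying HIG-tagged alpha-DG that lacks glycosylation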
Each line names hits and unclear results; the compound was inactive in the other large screens.

Oc1nc(Nc2ccc(Cl)cc2Cl)sc1/C=C1\C=Nc2ccccc21	NR3A LBD binder 23
C/C(=N\N=C1\NC(=O)C(CC(=O)Nc2ccc(C)c(Cl)c2)S1)C(C)(C)C (stereo unspecified)	NR3A LBD binder 19.5
Cc1ccc(S(=O)(=O)Nc2ccc(-c3nnc(SCc4ccccc4Cl)o3)cc2)cc1	NR3A LBD binder 26.4
COc1ccccc1NC(=O)Nc1nc(CC(=O)Nc2cc(F)ccc2F)cs1	GASC-1 inh inconclusive, NR3A LBD binder 20.7 (no result: Hep lipid drop)
COc1cc(C2C3=C(COC3=O)Oc3cc4c(cc32)OCO4)cc(OC)c1O (stereo unspecified)	none (no result: Hep lipid drop, GASC-1 inh)
COC(=O)CSc1nc(C2CC2)cc(C(F)(F)F)c1C#N	NR3A LBD binder 18 (no result: Hep lipid drop)
O=C1OCCN1C(=O)[C@H]1[C@H](c2ccc(Cl)cc2)C(c2cccc(Cl)c2)=NN1c1ccccc1	NR3A LBD binder 17 (no result: GC-B act, NPR1 activator)
CCOCCCNC(=O)C1(O)c2cc(Br)ccc2NC(=O)N1c1ccc(OCC)cc1 (stereo unspecified)	NR3A LBD binder 12.0
Cc1sc2ncnc(N/N=C/c3cccc(O)c3)c2c1C	NR3A LBD binder 13
c1ccc(-c2cc3c(N4CCN(c5ncccn5)CC4)ncnc3s2)cc1	NPR1 activator 52
COC(=O)C1=C(C)N(C)C(=NCC2CC2)NC1c1cccc(F)c1 (stereo unspecified)	none (no result: Hep lipid drop, GASC-1 inh, NR3A LBD binder, aDG glyco act)
Cc1nn(C(C)C(=O)NCCc2ccccc2)c(=O)c2cc3occc3n12 (stereo unspecified)	none
O=C(COC(=O)c1ccc(Sc2ncn[nH]2)c([N+](=O)[O-])c1)Nc1ccc(Cl)c(Cl)c1	none (no result: Hep lipid drop, GASC-1 inh, NR3A LBD binder, aDG glyco act)
O=C(Nc1ccc(N2CCOCC2)c(S(=O)(=O)Nc2ccccc2Cl)c1)c1ccc(F)cc1	none (no result: Hep lipid drop, GASC-1 inh)
CC(=O)NC(NC(=S)Nc1ccc(N=Nc2ccccc2)cc1)C(Cl)(Cl)Cl (stereo unspecified)	NR3A LBD binder 13 (no result: Hep lipid drop)
O=C1OCCN1C(=O)[C@H]1[C@H](c2ccccc2)C(c2cccc(Cl)c2)=NN1c1ccc(Br)cc1	none (no result: Hep lipid drop, GASC-1 inh)
CC(C)(C)N1Cc2nnn(Cc3ccccc3)c2-c2ccccc2S1(=O)=O	none (no result: Hep lipid drop, GASC-1 inh, NR3A LBD binder, aDG glyco act)
O=C(O)[C@H]1CCCN1C(=O)c1ccccc1N1C(=O)[C@@H]2Cc3c([nH]c4ccccc34)C(c3cccc(Cl)c3)N2C1=O (stereo partly specified)	GC-B act 35
CCN(CC)Cc1c(C(=O)N/N=C/c2ccc(C)o2)nnn1-c1nonc1N	none
O=C(c1ccc(Cl)c(Cl)c1)N1CCC(=O)N([C@H](COCc2cccc(C(F)(F)F)c2)Cc2ccccc2)CC1	none (no result: Hep lipid drop, GASC-1 inh, NR3A LBD binder)
Cn1c(SCC(=O)Nc2cc(Cl)cc(Cl)c2)nnc1-c1ccc2nonc2c1	NR3A LBD binder 45
CC(=O)NCCNc1nc2c(-c3cccc(C)c3)nnn2c2ccccc12	none
COc1ccc(/C=N/NC(=O)c2ccc3nc[nH]c3c2)cc1	NR3A LBD binder 15
CNC(=O)CC1C(=O)N(c2ccc(Cl)cc2)C(=S)N1NC(=O)c1cccc(F)c1 (stereo unspecified)	none
COc1cc(CNC(=O)c2cc(-c3ccc(F)cc3C)n[nH]2)cc(OC)c1	none (no result: Hep lipid drop, GASC-1 inh, NR3A LBD binder)
Cc1ccc(C)c(Nc2nc3c(S(=O)(=O)c4ccccc4)nnn3c3ccccc23)c1	none
O=C(Nc1nc(COc2ccccc2)cs1)C1CCC1	none
CCc1ccc(C(=O)Cn2ccsc2=N)cc1	NR3A LBD binder 39
Cc1cc(Br)c(NC(=O)c2c(-c3c(Cl)cccc3Cl)noc2C)c(Br)c1	NR3A LBD binder 12
Cc1cccc(-c2nc(Nc3ccc(N4CCOCC4)cc3)c3ccccc3n2)c1	none
C/C(=N\Nc1cccc([N+](=O)[O-])c1)c1cc2ccccc2o1	NR3A LBD binder 29
COC(=O)[C@]12C[C@H](CC(=O)N3CCC(c4ccccc4)CC3)C(=O)N(Cc3ccc4c(c3)OCO4)C1=C[C@H](C(C)(C)C)O[C@@H]2C	none (no result: Hep lipid drop, GASC-1 inh, NR3A LBD binder, aDG glyco act)
Cc1cc(C)c(S(=O)(=O)ON2C(=O)c3ccccc3C2=O)cc1C	GC-B act 36 (no result: Hep lipid drop)
CC1(C)CC[C@]2(C(=O)O)CC[C@]3(CO)C(=CCC4[C@@]5(C)C[C@H](O)[C@H](O)[C@@](C)(C(=O)O)C5CC[C@]43C)[C@@H]2C1 (stereo partly specified)	NR3A LBD binder 14 (no result: Hep lipid drop)
CN(CCc1ccccc1)C(C(=O)Nc1ccc2c(c1)OCCO2)C1CC1 (stereo unspecified)	none (no result: Hep lipid drop, GASC-1 inh, NR3A LBD binder)
COc1ccc2c(c1)C(=O)C(=O)N2CCS(=O)(=O)c1ccccc1	none
COc1cc(NS(=O)(=O)N2CCCC2)cc(OC)c1OC	NR3A LBD binder 15
CCOc1ccccc1NC(=O)c1ccc(OCC(=O)N2CCOCC2)c(OC)c1	none (no result: Hep lipid drop)
O=C(Nc1ccc(Oc2ccccc2)cc1)C1CCCN1S(=O)(=O)c1cccc2cccnc12 (stereo unspecified)	none (no result: Hep lipid drop, GASC-1 inh, NR3A LBD binder, aDG glyco act)
CCC(=NNc1ccc([N+](=O)[O-])cc1[N+](=O)[O-])c1ccccc1	none (no result: Hep lipid drop, GASC-1 inh, NR3A LBD binder)
Cc1ccc(NC(=O)c2ccc(S(=O)(=O)N3CCCC3)cc2)cc1	NR3A LBD binder 16 (no result: Hep lipid drop)
C=CCN1C(=O)[C@@H]2Cc3c([nH]c4ccccc34)C(c3ccc(O)cc3)N2C1=S (stereo partly specified)	NR3A LBD binder 21.2 (no result: GC-B act, NPR1 activator)
COc1ccc(NC(=O)c2cc(C3CCCCN3C(=O)c3ccc(NC(C)=O)cc3)on2)c(C)c1 (stereo unspecified)	none (no result: Hep lipid drop, GASC-1 inh, NR3A LBD binder)
C/C=C(/C)C(=O)O[C@@H]1c2c(ccc3ccc(=O)oc23)OC(C)(C)[C@@H]1OC(=O)/C(C)=C\C	none
O=C(NCc1ccco1)/C(=C/c1ccccc1F)NC(=O)c1ccccc1	NR3A LBD binder 13.7
C(=C\c1ccco1)/C1=NN(c2ccccc2)C(c2ccco2)C1 (stereo unspecified)	aDG glyco act 7.2 (no result: GC-B act, NPR1 activator)
O=C(CSc1ccccc1)Nc1nnc(COc2ccc(Cl)cc2)s1	NR3A LBD binder 14
C[C@@H]1CN([C@@H](C)CO)C(=O)c2cc(NC(=O)Nc3ccc(F)cc3)ccc2O[C@@H]1CN(C)Cc1ccc(Oc2ccccc2)cc1	NR3A LBD binder 12 (no result: Hep lipid drop)

Screening data from PubChem BioAssay.
